From PubChem BioAssay
FAK blocker: FAK kinase inhibitors, primary screen, biochemical | biochemical FAK kinase activity assay | AID 727, 2007 | 0.84% of 97,000 active | inhibition, %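 (tested at 7 µM)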 | Focal adhesion kinase 1 (Homo sapiens), Q05397; in the data active = inhibition above about 19%
EphB4 antag: EphB4-ephrin-B2 interaction antagonists, primary screen, biochemical, TNYL-RAW peptide probe, fluorescence polarization; Ephrin type-B receptor 4 (Homo sapiens), P54760; EphB4 LBD / TNYL-RAW-Alexa532 peptide; inhibition, % at 7 µM; 0.15% of 97,000 active;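 active = inhibition above the screen-wide mean inhibition plus 3 SD, cut at about 15% in these data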
PLK1 PBD inh: Plk1 polo box domain binding inhibitors, primary screen, biochemical, fluorescence polarization. Serine/threonine-protein kinase PLK1 (Homo sapiens), P53350. Plk1 PBD phosphopeptide binding. inhibition, %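 (tested at about 20 µM)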. 0.13% of 97,000 active. AID 693, 2007; in the data active = inhibition above about 34%, passing the limit was not always enough
Target sequence (P53350 whole entry, looked up, the tested form may be a part): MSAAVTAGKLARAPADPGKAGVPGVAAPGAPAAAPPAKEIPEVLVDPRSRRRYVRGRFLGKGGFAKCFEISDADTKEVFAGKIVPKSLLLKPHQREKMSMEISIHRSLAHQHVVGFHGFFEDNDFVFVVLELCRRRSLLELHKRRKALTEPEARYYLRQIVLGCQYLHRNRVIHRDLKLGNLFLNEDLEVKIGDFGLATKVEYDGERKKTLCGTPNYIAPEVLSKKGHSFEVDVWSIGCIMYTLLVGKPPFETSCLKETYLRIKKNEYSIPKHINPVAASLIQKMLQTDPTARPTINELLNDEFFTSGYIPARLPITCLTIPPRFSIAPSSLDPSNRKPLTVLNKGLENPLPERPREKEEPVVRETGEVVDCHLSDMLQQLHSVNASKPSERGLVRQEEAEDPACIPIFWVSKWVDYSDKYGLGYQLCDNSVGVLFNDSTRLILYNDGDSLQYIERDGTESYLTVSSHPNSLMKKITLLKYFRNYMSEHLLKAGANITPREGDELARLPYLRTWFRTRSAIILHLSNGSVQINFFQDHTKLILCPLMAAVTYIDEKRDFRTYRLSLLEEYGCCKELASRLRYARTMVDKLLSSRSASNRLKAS
Cav32 inh: Cav3.2 calcium influx blockers – cell-based, Fluo-4 calcium fluorescence, FDSS, MLSMR library, primary screen; Cav3.2-expressing cells; stronger effect = lower value; B-score at 10 µM; 4% of 100,000 active; AID 449739, 2010;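 active = single-dose well whose peak fluorescence ratio is a statistical outlier from its plate by either plate-standardised score or position-corrected B-score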
HIV Rev-RRE inh: HIV-1 Rev-RRE binding inhibitors, primary screen, biochemical, FRET, protein-RNA interaction | P05866 | Rev peptide-RRE RNA binding | inhibition, % at 8 µM | 0.79% of 97,000 active | AID 704, 2007;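 active = inhibition above the screen-wide mean plus 3 SD, cut at about 35% in these data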
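Test system – labelled RRE RNA duplex and labelled Rev peptide · Reagent – labelled Rev peptide · Doses – one concentration, 8 µM nominal · Incubation – 5 + 15 min at 25 °C · Signal – FRET fluorescence readout · Read-out basis – % inhibition of FRET ratio versus controls · Control set – DMSO wells as 0% and neomycin B wells as 100% inhibition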
PLK1 kinase inh: human PLK1 kinase inhibitors, primary screen, biochemical, TR-FRET; inhibition, % at 10 µM; AID 619, 2007; recombinant PLK1 kinase, TR-FRET peptide phosphorylation; 0.53% of 97,000 active; Serine/threonine-protein kinase PLK1 (Homo sapiens), P53350;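 active = inhibition of 50% or more in the single-concentration screen; inactive = inhibition below 50%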
Each line names hits and unclear results; the compound was inactive in the other large screens; [ ] = dose if it differs, or a comment. Rows were chosen to be rich in hits. Some 5.3% of all compounds tested hit in one or more screens of this group.

Cc1cc(C)c(C#N)c(SCC(=O)N2CCN(Cc3ccccc3)CC2)n1	none
CCOC(=O)C1=C(C)NC(SCC(=O)OC)=C(C#N)C1c1ccc(C(=O)OC)cc1 (centres undefined)	none
CC(NC(=O)CCC(=O)NC(C)C1COc2ccccc2O1)C1COc2ccccc2O1 (centres undefined)	Cav32 inh -8.82
CCc1cccc(NC2c3ccccc3C(=O)N2c2ccc(C)cn2)c1 (centres undefined)	Cav32 inh -4.43
COc1cc(C2C(C#N)=C(N)Oc3cc(N(C)C)ccc32)cc2c1OCO2 (centres undefined)	HIV Rev-RRE inh 92.3[fluorescence artefact?]
Cc1cc(SCC(=O)c2cc3ccccc3o2)nc2ccccc12	HIV Rev-RRE inh 45.9
N#Cc1c(NC(=O)CSc2ccccn2)oc(-c2ccccc2)c1-c1ccccc1	Cav32 inh -6.43
CCCCCCn1c(C)nc2c(c1=O)c1nc3ccccc3nc1n2/N=C/c1ccco1	Cav32 inh -5.1
CC(=O)Nc1ccc(S(=O)(=O)N2CCCN(S(=O)(=O)c3ccc(NC(C)=O)cc3)CC2)cc1	none (no result: Cav32 inh)
O=C(NC1CCCCC1)C1CC=CCC1C(=O)OCC(Cl)=C(Cl)Cl (centres undefined)	Cav32 inh -7.53
O=C(CCCn1c(=S)[nH]c2cc3c(cc2c1=O)OCO3)N1CCN(c2ccc(Cl)cc2)CC1	Cav32 inh -7.66
CCOP(=O)(c1ccccc1)c1nc(-c2ccccc2Cl)oc1N1CCCCC1 (centres undefined)	Cav32 inh -11
Cc1cc(-c2ccco2)n2c(nc3ccccc32)c1C#N	HIV Rev-RRE inh 47.0 (no result: Cav32 inh)
COc1ccc(NC(=S)NCCSc2ccc(C)cc2)c(OC)c1	Cav32 inh -6.51
CCC1(C)CC(CCNS(=O)(=O)c2ccc(C)cc2)(c2ccc(C)cc2)CCO1 (centres undefined)	Cav32 inh -5.35
CCc1cc(C(=O)COc2ccccc2F)c(O)cc1O	Cav32 inh -9
Cc1ccc(-c2nnc(CSc3nnc(COc4ccccc4)n3-c3ccc(C)cc3)o2)cc1	Cav32 inh -5.48
N#Cc1cnn(-c2nc(SCc3ccccc3)nc3sc4c(c23)CCCC4)c1N	Cav32 inh -4.99
O=C(CCNS(=O)(=O)c1ccc(Br)s1)NC1CCCC1	none
CCOc1ccc(OCc2ccc(C(=O)NCc3ccncc3)o2)cc1	none
O=C1c2ccccc2S(=O)(=O)N1Cc1nnc(-c2ccccc2Br)o1	none
Cc1cc(C)n(CC(O)CN2c3ccccc3Sc3ccccc32)n1 (centres undefined)	Cav32 inh -6.33
COc1ccc(S(=O)(=O)NCCSc2ccc(C)cc2)cc1OC	none
Oc1cccc(-c2nc3ccc4ccccc4c3c3c2CCC3)c1	none
CC(C)(C)c1ccc(S(=O)(=O)N2CCC(c3nc4ccc(Cl)cc4[nH]3)CC2)cc1	Cav32 inh -4.6
CCC(=O)Nc1ccc(S(=O)(=O)N2CCc3ccccc3C2)cc1	Cav32 inh -4.5 (no result: FAK blocker, EphB4 antag, HIV Rev-RRE inh)
Cc1ccc(N(CC(=O)NC2CCCC2)C(=O)c2c(C)noc2C)cc1C	none
O=C(NCc1cc(C(F)(F)F)cc(C(F)(F)F)c1)C1CC(c2ccc(C(F)(F)F)cc2)=NO1 (centres undefined)	none (no result: FAK blocker, EphB4 antag, PLK1 PBD inh, HIV Rev-RRE inh, PLK1 kinase inh)
O=C(CNC(=O)c1ccccc1F)OC(C(=O)Nc1cc(C(F)(F)F)ccc1Cl)c1ccccc1 (centres undefined)	Cav32 inh -5.4
O=C(c1ccc(C#CC2(O)CCCCC2)cc1)N1CCN(Cc2ccccc2)CC1	Cav32 inh -6.1
O=C(NCc1ccc2c(c1)OCO2)C1CC(c2cccc(Br)c2)=NO1 (centres undefined)	Cav32 inh -9.1
CC(=O)C(N=Nc1ccccc1)(Sc1nnc(-c2ccccc2)n1-c1ccccc1)C(=O)Nc1ccccc1 (centres undefined)	Cav32 inh -6.7
CC(C)C(=O)NCCc1nc(-c2ccccc2Cl)no1	none (no result: FAK blocker, EphB4 antag, PLK1 PBD inh, HIV Rev-RRE inh, PLK1 kinase inh)
O=C(NC(Nc1cc(C(F)(F)F)ccc1Cl)C(=O)c1ccccc1)c1ccccc1 (centres undefined)	none
